System: MS2 coat protein
Experiment: apparent Kd, MS2 coat protein; higher = weaker binding; RNA-MaP array; FMN 200 µM where present
Procedure, shortened: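 Each design was made on Illumina sequencing-chip clusters by stalled E. coli RNA polymerase and titrated with SNAP-549-labelled MS2 coat protein from 0.7 or 1.5 nM, doubling to 3 µM, in the absence and then the presence of constant ligand. The buffer was 100 mM Tris-HCl pH 7.5, 80 mM KCl, 4 mM MgCl2, BSA, DTT, yeast tRNA and Tween-20. The apparent Kd is the median of filtered per-cluster fits of binding curves, with green signal normalised to red-channel RNA signal and control-cluster median Fmax.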

[1] = designed as: ON switch for flavin mononucleotide, no ligand
[2] = ligand present: flavin mononucleotide, designed as: ON switch for flavin mononucleotide
[3] = designed as: OFF switch for flavin mononucleotide, no ligand
[4] = ligand present: flavin mononucleotide, designed as: OFF switch for flavin mononucleotide

Sequence | apparent Kd [1] [nM] | apparent Kd [2] [nM] | apparent Kd [3] [nM] | apparent Kd [4] [nM]
GCACGAGACUAAGGAUAUGGAGUGUCAACAUUAAACAUGAGGAUCACCCAUGUAAAGAGUACGAUUCAGAAGGUAGAGACGUGC | 59.1 | 22.8 | – | –
GUGCGGAACCUAGGAUAUCCGACAUGGACAGGUGGUAAGUCUCCCACAUGAGGAUCACCCAUGUAGGAGAAGGAGGAUCACGGG | – | – | 6.84 | 7.39
AUAAGUGCAGGAUAUACGGGAAGCUAGCGAAAGCUAGCAAAACAUGAGGAUCACCCAUGUAGAAGGGCACAAUA | – | – | 57.4 | 121
CGAGUUUUUGAGAAGGCAUAAUAUAUAAUACCACAUGUUUACAUGAGGAUCACCCAUGUUUCCUAUGAGGAUAUCAGAAUAUCG | – | – | 16.1 | 14.4
UGCUGUGUCAGAGGAUAUACGUCAAUAAUCCAUUGCAAAUAGCGAUGGACAUGAGGAUCACCCAUGUAGAAGGCUGUCACAGCA | – | – | 58.3 | 242
CGACACCGGGAGAAGGCCAGACGCCGGCGCCCAAUACAACUGAGCUUAUGGAGGAUAUCCCGACAUGAGGAUCACCCAUGUAUC | 35.5 | 10.8 | – | –
AAGAAACAUGAGGAUCACCCAUGUAAUAAUAUGGGAGGAUAUACAAGGACAAUAGUCAAGGUAGAAGGCCUAAGAA | 175 | 27.5 | – | –
GAUCAGCUUGUGAGGAUAUCCGGGCAUAAAGGCUAGGAGAAGGUACAUGAGGAUCACCCAUGUAGAGUCCUGGG | – | – | 47.9 | 58.9
ACAUGAGGAUCACCCAUGUAAAAUUAGGAUAUAUGACUGCACAUGAGGUUCACCCAUGUUCUACCGUAGAAGGGAUAAAUAAUU | 71.1 | 75.6 | – | –
CUGUGAUGGAUCCAGAAUUACAACAUGAGGAUCACCCAUGUGCAGGAUAUCGGGUUGAUAGGCGCCGAGAAGGGUAUAAUCACG | – | – | 110 | 105
CUUUUGUGAGGAUAUCAGUAGUAAUAAAAUAAAAUAACUACUGAGAAGGCACAUGAGGAUCACCCAUGUUCCUC | – | – | 32 | 145
UUUCAACAUGAGGAUCACCCAUGUGAGGAUAUGAUGCAGCAGUGGUCUACGCUGUGCAUCAGAAGGCACAUGUG | – | – | 200 | 21.8
AUUUAGUCAGGAUAUACAUGAGGAUCACCCAUGUAAACUUUUAGUUUAAUUUGAAUGUGUAGAAGGGACAUUUU | – | – | 28.8 | 29.8
AGUGUCAUCGAGAAGGCCUUGACAUGAGGAUCACCCAUGUUAUAACAUGGGAGGAUAUCGAUGAUACAGCUACGUUUCGUAGCA | 509 | 46.7 | – | –
GUGCUUUGGGAGAAGGCCGAUAGCAAAGCUAUCGGAGGAUAUUCAUACCGGAAACGGACAUGAGGAUCACCCAUGUGGCACAAA | 1430 | 44.5 | – | –
AAAGAGCGAGGAUAUGCGUGCCGGUGCGGCCAGCCGAUGUGACAUGAGGAUCACCCAUGUAGAAGGCGCAGAAA | – | – | 14.3 | 14.7
AAUAACAGAGGAUAUACUGUUUUAUGUGUUUGUUGUUUUAAACAUGAGGAUCACCCAUGUAGAAGGCUGAGUAA | – | – | 23.2 | 23.7
ACAUGAGGAUCACCCAUGUAUACAUAGGAUAUUGGUGAUCAGGCAUGUUUUACAGGAUAUGUCUGCGAGAAGGAUGCAAGUUGC | 557 | 424 | – | –
UGUUGUAUUACAGGAUAUCUAUUAGUUUUAAUUAGAGAAGGGUAUUCACAUGAGGAUCACCCAUGUAUAUACGAGGAAGUUGUG | 39.1 | 42.2 | – | –
GCCAUCGCAUGAGGAUAUGGUCAGCUUUGCUGACCAGAAGGCAUGUCAUAAGACAUGAGGAUCACCCAUGUAGUUAAGAUGGCA | 778 | 47.9 | – | –
GGUACUCAAAGAGUACCAAUACGAACAUGAGGAUCACCCAUGUAGGAUAUGCUACUCAAAGAGCAGCAGAAGGACAUGUGCCUA | – | – | 17.7 | 125
AUGAGUAAAGCAGGAUAUCUAUUGUCUCUGAAACAUGAGGAUCACCCAUGUAGAGAAGGGCUAAGUCUUACUCUUCGGAGUUGA | – | – | 9.98 | 10.3
UGUAAAAUUGAUCCUGCAAGUACAUGAGGAUCACCCAUGUGCUAGGAUAUCGCGCAGCUAAAGUCCGAGAAGGAGCACAAUGUA | – | – | 32.3 | 95.6
UCUCUGCGAGGAUAUACGUGCGCGCGCGCGCGCGCGCGCGUACAUGAGGAUCACCCAUGUAGAAGGCGCUCUGC | – | – | 30.8 | 28.2
GUCAGCUCGUGAGGAUAUACAACACUGCUUCGGCAGUGUAUUAAGAUCACAUGAGGAUCACCCAUGUAGAAGGCACGAGCUCAU | – | – | 15.2 | 246
CAGUACUGAGGAUAUACAUGAGGAUCACCCAUGUGUUCGUGGUAGGAUAUCCGCAAAAGUAGAAGCCAGAAGGAGAUGUGCGUG | – | – | 17.7 | 13.9
GUCGGAAACGACAAUGAUAGGACUGAGGAUAUACAUAAGUUUGUCCAUACAUGAGGAUCACCCAUGUAGAAGGCAGUCCUAUCU | – | – | 6.33 | 15.9

Source: the EternaBench riboswitch data
